Most compounds without a hit are left out; they make up all but 5.1% or so of the library.
ERa coact inh – blocks coactivator binding to human estrogen receptor alpha. TR-FRET ER-alpha LBD / SRC-1 peptide, estradiol-bound. hit rate 1.7% among 86,000. P03372. inhibition, % at 25.6 µM; in the data active = inhibition above about 50%
BAP1 block – inhibitors of human BAP1 deubiquitinase. hit rate 0.48% among 72,000. recombinant BAP1, Ub-AMC hydrolysis fluorescence kinetic; active compounds read low. Q92560. calls only at 20 µM. AID 436;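 active = activity remaining at or below 50% of control, provided the compound also passes the data quality filters; inactive = the rest, including low values that fail the filters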
SF1 activator – activators of human nuclear receptor SF-1. hit rate 1.9% among 65,000. AID 522. Q13285. CHO-K1 Gal4-SF-1 LBD luciferase reporter; % increase over DMSO SF-1-specific signal. activation, % at 10 µM;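 active = activation above the mean activation of all tested compounds plus 3 SD, cut at about 50% in these data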
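Material: Gal4–SF-1 LBD one-hybrid luciferase reporter in CHO-K1 cells | Amount: 4,000 cells per well | Compound dosing: 10 µM single point, 1% DMSO | Schedule: 20 h compound treatment, 37 °C | Measured by: SteadyLite luciferase luminescence | Evaluation: Percent activation versus DMSO | Control set: DMSO-treated SF-1-transfected cells as negative, DMSO-treated mock-transfected cells lacking SF-1 as background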
ERb SRC1 inh – blocks coactivator binding to human estrogen receptor beta; hit rate 1.3% among 86,000; TR-FRET ER-beta LBD / SRC1-Cy5 peptide binding; receptor agonist-loaded with 1 µM estradiol; Q92731; inhibition, % at 25.6 µM;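 active = compounds whose percent inhibition of the receptor-coactivator binding signal exceeds about 50% in the single-dose screen, limit read from the data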
ERa coact pot – enhances coactivator binding to human estrogen receptor alpha; TR-FRET ERalpha-LBD/SRC-Cy5 coactivator binding, 2 h; 100 = basal binding, no effect; coactivator binding (% of control), % at 25.6 µM; hit rate 1.3% among 86,000; AID 639; in the data active = activity above about 200%;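 also: binding measured in presence of low estradiol as agonist stimulus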
RORA act – activators of human nuclear receptor RORA | CHO-K1 Gal4-RORA LBD luciferase reporter, luminescence; percent increase over mock-subtracted basal signal | AID 560 | activation, % at 10 µM | hit rate 1.5% among 65,000 | P35398;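 active = activation above the mean of all tested compounds plus 3 SD, cut at about 49% in these data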
Target sequence (P35398 whole entry, looked up, the tested form may be a part): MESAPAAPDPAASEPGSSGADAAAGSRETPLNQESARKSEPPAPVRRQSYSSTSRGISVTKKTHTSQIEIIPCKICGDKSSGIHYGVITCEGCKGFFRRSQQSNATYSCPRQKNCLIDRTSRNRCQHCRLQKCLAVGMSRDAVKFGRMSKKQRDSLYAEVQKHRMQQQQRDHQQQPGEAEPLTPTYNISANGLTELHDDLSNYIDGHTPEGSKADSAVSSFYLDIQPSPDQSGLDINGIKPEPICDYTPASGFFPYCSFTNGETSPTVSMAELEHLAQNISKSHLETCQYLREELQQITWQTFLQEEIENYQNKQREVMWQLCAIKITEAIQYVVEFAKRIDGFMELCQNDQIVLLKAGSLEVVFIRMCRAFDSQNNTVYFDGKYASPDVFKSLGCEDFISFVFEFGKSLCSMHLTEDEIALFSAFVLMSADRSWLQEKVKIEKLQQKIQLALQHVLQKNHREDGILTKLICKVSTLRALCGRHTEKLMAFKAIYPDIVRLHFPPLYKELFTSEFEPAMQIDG
Hits are given with their value; n = inactive; x = no result shown; [ ] = remark or other dose.

SMILES	ERa coact inh	BAP1 block	SF1 activator	ERb SRC1 inh	ERa coact pot	RORA act
CCOC(=O)c1c2c(c(=S)n(-c3ccccc3)c1N)CCC2	n	n	n	n	n	n
O=C(c1cc2ncc(Br)cn2n1)N1CCOCC1	n	x	x	58	n	x
Cc1cccc(NC(=O)c2cc(=O)c3ccccc3o2)c1C	x	n	x	x	x	x
O=C(Cc1ccc(Cl)cc1)N1CCN(c2ccc([N+](=O)[O-])cc2)CC1	x	n	x	x	x	x
CCCCN(C(=O)NC(=O)NC(C)(C)C)S(C)(=O)=O	x	n	x	x	x	x
Cc1ccc(-c2cc(C(=O)Nc3cc(C)ccc3C)[nH]n2)c(O)c1	n	n	n	n	n	n
CC1CCN(C(=O)CSc2nc3ccccc3[nH]2)CC1	n	n	n	n	n	61
COC(=O)c1ccc(CSc2ncnc3c2oc2ccccc23)o1	n	n	n	55.8[fluorescence artefact?]	233.8[fluorescence artefact?]	n
Brc1ccc(-c2nnc3n2CCC3)cc1	x	n	x	x	x	x
CN(C)/C=N/c1cnc(C(=O)c2ccc(Cl)cc2)n1C	n	n	n	n	n	76
CCN1CCn2c3c(c4cc(C)ccc42)CCCC31 (configuration not stated)	n	n	n	56[fluorescence artefact?]	n	n
O=C(COC(=O)C1CCCCC1C(=O)N1CCc2ccccc21)NCc1ccco1 (configuration not stated)	50[fluorescence artefact?]	n	n	n	n	n
O=c1oc2ccccc2cc1-c1nc(-c2cccs2)cs1	n	x	x	n	n	x
N#Cc1c(NC(=O)CN2CCCCC2)sc2c1CCC2	n	n	n	n	n	n
CCOc1ccc2nc(NC(=O)C(CC)Sc3nc(C)cc(=O)[nH]3)sc2c1 (configuration not stated)	n	n	n	n	n	52
COc1ccc2oc(=O)c(-c3nc4ccccc4[nH]3)cc2c1	x	n	x	x	x	x
C/C(NC(=O)c1ccccc1)=C1/C(=O)CC2C1C2(C)C (configuration not stated)	n	n	n	n	n	68
Cc1ccc(OCc2nnc(SCC(=O)Nc3sc(C)c(C)c3C#N)n2C)cc1	n	n	n	n	250	n
COc1cc([N+](=O)[O-])ccc1N1C(=O)c2cccc([N+](=O)[O-])c2C1=O	x	n	x	x	x	x
O=C(Nc1nc2c(s1)CCCC2)c1ccc2ncsc2c1	n	n	n	n	n	50
C=COc1ccc(NC(=O)c2ccccc2C(=O)O)cc1	x	n	x	x	x	x
Cc1noc(C)c1COC(=O)c1cc2c3ccccc3n(C)c2s1	n	n	n	n	751	n
Cc1c(C(=O)OCC(=O)c2ccc3c(c2)OCCO3)oc2ccccc12	n	x	n	n	n	n
O=C(Nc1ccccc1)N1CC=C(c2ccc(F)cc2)CC1	n	x	n	n	n	65.8
Clc1ccc(Nc2ncnc3c2cnn3-c2ccccc2)cc1	n	n	n	n	n	71.9
SMILES	ERa coact inh	BAP1 block	SF1 activator	ERb SRC1 inh	ERa coact pot	RORA act
Cc1ccc(NC(=O)/C(=C/c2cccc([N+](=O)[O-])c2)NC(=O)C2CCCCC2)c(C)c1	55	x	x	n	n	x
Clc1ccc(Cc2nn[nH]n2)cc1	x	n	x	x	x	x
O=C(OC(C(=O)c1ccccc1)c1ccccc1)c1ccc(Br)c([N+](=O)[O-])c1 (configuration not stated)	x	n	x	x	x	x
CC(C)OC(=O)CSc1nc2cc3c(cc2cc1C#N)OCO3	n	x	x	n	n	x
CS(=O)(=O)c1ccc2nc(NC(=O)c3ccco3)sc2c1	x	n	74.4	x	x	65.5
CC(=O)Nc1ccccc1OCC(=O)c1ccc2c(c1)OCO2	n	x	n	n	n	65.2
CC(C)C(=O)Nc1ccc(C(=O)NC2CCSC2=O)cc1 (configuration not stated)	n	n	n	n	204	n
Nc1cc2c(cc1C(=O)c1ccc(Br)cc1)OCCO2	x	n	x	x	x	x
Cc1ccc(C(=O)Nc2ccc(NC(=O)c3ccco3)c(Cl)c2)cc1[N+](=O)[O-]	x	n	x	x	x	x
CCN(CC)C(=O)Oc1ccc2c(=O)c(-c3ccccc3)coc2c1	n	n	n	n	n	82.4
COc1ccc(/C=C/c2ccncc2)cc1	n	x	x	n	n	x
CCCCCCOc1ccc(OCC(O)CN2C(=O)NC(C)(C)C2=O)cc1 (configuration not stated)	n	n	n	n	n	62.0
COc1ccc(C(=O)Nc2ccc(C(=O)OCC(C)C)cc2)cc1	x	n	x	x	x	x

Compound activity (PubChem BioAssay)
